From the EternaBench riboswitch data

Assays:
MS2 coat protein [1] = assay: apparent Kd, MS2 coat protein; higher = weaker binding; RNA-MaP array
How it was run: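 Apparent Kd was taken as the median of binding curves fitted cluster by cluster. The designed RNAs were made by transcription of sequenced DNA templates on an Illumina sequencing chip and exposed to fluorescently labeled MS2 coat protein (1.5 nM to 3 μM) at room temperature, with or without input ligand, for 0.8–1.5 h at the lowest and 10–20 min at the highest concentrations. Any design measured on fewer than 10 clusters was left out.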

MS2 coat protein [2] = assay: apparent Kd, MS2 coat protein; higher = weaker binding; RNA-MaP array; FMN 200 µM where present; details: designed as: OFF switch for flavin mononucleotide
How it was run: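 Green signal was scaled to red-channel RNA signal and control-cluster median Fmax, and the apparent Kd was taken as the median of filtered per-cluster binding-curve fits. The binding series used SNAP-549-labelled MS2 coat protein from 0.7 or 1.5 nM, doubling to 3 µM, on designs transcribed by stalled E. coli RNA polymerase on Illumina sequencing-chip clusters. Each series ran without and then with constant ligand in 100 mM Tris-HCl pH 7.5, 80 mM KCl, 4 mM MgCl2, BSA, DTT, yeast tRNA and Tween-20.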

[3] = designed as: OFF switch for flavin mononucleotide, no ligand
[4] = ligand present: flavin mononucleotide, designed as: OFF switch for flavin mononucleotide
[5] = designed as: ON switch for flavin mononucleotide, no ligand
[6] = ligand present: flavin mononucleotide, designed as: ON switch for flavin mononucleotide
[7] = ligand present: flavin mononucleotide

| Sequence | apparent Kd (MS2 coat protein [1]; [3]) [nM] | apparent Kd (MS2 coat protein [1]; [4]) [nM] | apparent Kd (MS2 coat protein [1]; [5]) [nM] | apparent Kd (MS2 coat protein [1]; [6]) [nM] | also measured |
| --- | --- | --- | --- | --- | --- |
| AGACCCAGAGGAUAUAACACAUGUAACAUGAGGAUCACCCAUGUGUCUAGUAGACACUUGUUAGAAGGCAGGCAUG | 83.2 | 54.5 | – | – | – |
| AGGAACGUAGAGAAGGGAUCAAUUCGGUACAUGAGGAUCACCCAUGUGAUGGCCAAACUUCGAAAUCAGGAUAUCUCAUAAUAC | – | – | 18.4 | 14.2 | – |
| AGGCGGGUAGGAUAUACCUUGUUCCUAGUAUCCAGUCGAGGACAUGAGGAUCACCCAUGUAGAAGGACCCAUUC | 30.9 | 36.5 | – | – | – |
| AGUCAAGAGUAGAAGGGUGGAAAUUCGGUCGACACAGGAUAUACUUCAGGAGCCAGAAGACAAUAACAUGAGGAUCACCCAUGU | – | – | 14.1 | 9.27 | – |
| AUAAAACGAGUGCAGGAUAUUCCGUCGCGCACAUGAGGAUCACCCAUGUCAAUUGGGCAUCGUACGAAGAAGGGCAAAUACCAGCG | – | – | 116 | 76.4 | – |
| AUCACAUGAGGAUCACCCAUGUUAGGUAGAUGCAGUAAAGUCUAGGAUAUAAGCUUGUGAAGUAGUUAGAAGGAGACACAUGAG | 22.9 | 18.3 | – | – | – |
| AUCAGUCUAGAAGGAUAUCAGCCCGAAGCCGAGUGAGAAGGUCUAGACAUGAGGAUCACCCAUGUCACAGCAACUAUCAAGAAC | 9.74 | 19.1 | – | – | – |
| AUGAGUGGCCUGACAUGAGGAUCACCCAUGUCAAAUAAUGCAAGAAGGGACCUUUAUUCAAGGUGUCAGGAUAUUGAUUAAACC | – | – | 15.8 | 12.9 | – |
| AUGAUCAUAGUAAGGAUAUCCGGACCAAUAGCAAAGGAGAAGGUACAUGAGGAUCACCCAUGUUUAUUAAUACU | 9.11 | 9.98 | – | – | – |
| AUGCUUAAAAUGCUCAAACAUGAGGAUCACCCAUGUGAGGUCAAGGAUAUUAUUUAACUUGUUUAUAAGAAGGUGACCGAAUGA | – | – | 61.1 | 18.7 | – |
| AUGUUCGAACAUGAGGAUCACCCAUGUGAACCUCAUAAACGUAGAAGGCGACCGAGUUUAUGGGUCGAGGAUAUACCUCGAGAA | 334 | 554 | – | – | – |
| AUUAGCAUCCAAGGAUAUCAGUUGGCCCGCAGGUGAGAAGGUGGAUUCUGGGCGCCGCGUGGGACACAUGAGGAUCACCCAUGU | 30.3 | 26 | – | – | – |
| AUUCAUCUCUAGAAGGGACUGCACAAAACACAGAAUUCUUACAUGAGGAUCACCCAUGUUGUGGGUCAGGAUAUAGGCAGGCCA | – | – | 25.3 | 20.1 | – |
| AUUCCAAUAGGAUAUACAUGAGGAUCACCCAUGUGAUGAGCCCGUAAGACAGACGUCAGUAGAAGGAUUAGGAA | 24.5 | 31.7 | – | – | – |
| AUUGAGACCUAGAAGGCGAAAACAUGAGGAUCACCCAUGUAGAUAACACCUACAUGAGCGAAAUACGAGGAUAUAGGAAAACUC | 356 | 351 | – | – | – |
| CAAAUAUAGUCAGGAUAUGUUCGAAAGGGUGCACAUGAGGAUCACCCAUGUCAUAAGACACUAGCACAGAAGGGACCCGAGAGA | 149 | 141 | – | – | – |
| CAACAUGAGGAUCACCCAUGUGGAGGUCCCGUUACCGGCGGAUAGGAUAUGGAACGCAGCGAAAACCAGAAGGAUCUAUAGGAC | – | 112 | – | – | – |
| CAAGCAUGAGAGAAGGUCCCAUCUAAACAUGAGGAUCACCCAUGUGAUACGGUGCUAUUGUGAAGGAAGGAUAUCUCAGUUAAU | – | – | 61.7 | 16.8 | – |
| CACAACGGUAGUUAGGAUAUCCAUAUGCGUACAUGAGGAUCACCCAUGUAAUUACAGAAAUGAUAGGAGAAGGAACGCAUCCGAAA | – | – | 33.3 | 21 | – |
| CACCGGAAUGGAGGAUAUCCUACACAUGAGGAUCACCCAUGUUAUUUAUAGCUAUUAAAAGUUCGGGAGAAGGCCAAGCGAUUC | – | – | 28.7 | 13.2 | – |
| CACGCCAGAUCUCAGGAUAUCCCACAUCAAACAUGAGGAUCACCCAUGUGACAUAUAUAGAACAUGGAGAAGGGAGCACAUGCGGC | – | – | 209 | 113 | – |
| UUUUUGAAGCUUCGUCAAUACAGUUAGGAUAUGAGAGACAUGAGGAUCACCCAUGUGCAUGUUGAUUAGAAGGAACAACUAUCU | – | – | – | – | apparent Kd (MS2 coat protein [2]; no ligand): 14.2 nM; apparent Kd (MS2 coat protein [2]; [7]): 12.7 nM |
| UUUUUGUCAGGAUAUGACUAGAUGCACGUUAGUGCAUCUACUUAGAAGGGACAUGAGGAUCACCCAUGUAUUCC | – | – | – | – | apparent Kd (MS2 coat protein [2]; no ligand): 29.8 nM; apparent Kd (MS2 coat protein [2]; [7]): 24.3 nM |
| UUUUUGUGAGGAUAUCAGUAGUAAAAAAAUAAAAUUACUACUGAGAAGGCACAUGAGGAUCACCCAUGUUCUUU | – | – | – | – | apparent Kd (MS2 coat protein [2]; no ligand): 18.7 nM; apparent Kd (MS2 coat protein [2]; [7]): 58.5 nM |
| UUUUUGUGAGGAUAUUAGUAGUAAAAAAAUAAAAUUACUACUGAGAAGGCACAUGAGGAUCACCCAUGUUCCUC | – | – | – | – | apparent Kd (MS2 coat protein [2]; no ligand): 35.7 nM; apparent Kd (MS2 coat protein [2]; [7]): 174 nM |
| UUUUUUUACUAGGAUAUCGCCGCCGAAAGGCGGCGAGAAGGAGUAACAUGAGGAUCACCCAUGUGUCCUUUUUU | – | – | – | – | apparent Kd (MS2 coat protein [2]; no ligand): 21.9 nM; apparent Kd (MS2 coat protein [2]; [7]): 74.2 nM |
